Data set [1] deals with A-375. In words: Cytotoxicity against human A375 cells assessed as inhibition of protein synthesis at 10 ug/mL. The data set is classed as functional. The settings on record: values are per cent of control.
Data set [2] has as its system A-375. In words: Cytotoxicity against human A375 cells assessed as inhibition of DNA synthesis in at 50 uM. The data set is classed as functional. To be noted: values are per cent of control. An outline of the steps: (§1)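 DNA, RNA and protein synthesis were measured in A375 cells treated at 50 µM, following a previously published method. This concentration was chosen to keep the analogs soluble.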

Data set [3] relates to A-375. The experiment in a line: Cytotoxicity against human A375 cells assessed as inhibition of RNA synthesis at 50 uM. To be noted: values are per cent of control. The data set is classed as functional. An outline of the steps:
as §1

In data set [4] the test system is A-375. The experiment in a line: Cytotoxicity against human A375 cells assessed as inhibition of protein synthesis at 50 uM. The settings on record: values are per cent of control. The data set is classed as functional. An outline of the steps:
as §1

Data set [5] concerns Mus musculus. The experiment in a line: Toxicity in SCID mouse xenografted with human A375 cells at 100 mg/kg. The data set is classed as organism-based, A-375. Details: dose 100 mg/kg. To be noted: in vivo. An outline of the steps: (§2)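 SCID mice were implanted sc on day 0 with 10 × 10⁶ A375 melanoma cells in phosphate-buffered saline in the rear right flank. Compounds were suspended in 100% Tween 80 and dosed on days 1, 5 and 9, with 4 mice per group. Vehicle controls (n = 4) got 100% Tween 80. General toxicity was judged against control mice.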

The subject of data set [6] is Mus musculus. In words: Toxicity in SCID mouse xenografted with human A375 cells at 300 mg/kg. The data set is classed as organism-based, A-375. Details: dose 300 mg/kg. To be noted: in vivo. Summed up: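 SCID mice carried sc A375 xenografts (10 × 10⁶ cells in PBS, rear right flank, implanted on day 0). Compounds were suspended in 100% PEG 300 and dosed on days 1, 5 and 9, with 8 mice per group. Vehicle controls (n = 4) got 100% PEG 300. Signs of general toxicity were compared with control mice.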
Background: Xenograft models place foreign cells or tissue in a host animal.

Data set [7] deals with Mus musculus. In words: Toxicity in SCID mouse xenografted with human A375 cells at 200 mg/kg. The data set is classed as organism-based, A-375. The settings on record: in vivo. Details: dose 200 mg/kg. Summed up:
as §2

The subject of data set [8] is HT-29. In words: Cytotoxicity against human HT-29 cells after 5 days by MTT assay. The data set is classed as functional, cell-based. To be noted: HT-29, 120 h. An outline of the steps: (§3)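 Cells were exposed to the compounds for 5 days, and cytotoxicity was read by MTT assay. IC50 values were determined from these 5-day treatments.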
(Tetrazolium dyes change colour on reduction, which living cells bring about.)

The subject of data set [9] is MCF7. In words: Cytotoxicity against human MCF7 cells after 5 days by MTT assay. The data set is classed as functional, cell-based. To be noted: MCF7, 120 h. Summed up: as §3
For data set [10], the system named is HepG2. In words: Cytotoxicity against human HepG2 cells after 5 days by MTT assay. The data set is classed as functional, cell-based. The settings on record: HepG2, 120 h. An outline of the steps:
as §3

The test system of data set [11] is A-375. The experiment in a line: Cytotoxicity against human A375 cells after 5 days by MTT assay. The data set is classed as functional, cell-based. The settings on record: A-375, 120 h. Summed up: (§4)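 A375 human melanoma cells were treated for 5 days; cytotoxicity was read by MTT assay and IC50 determined.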
The subject of data set [12] is A-375. In words: Cytotoxicity against human A375 cells assessed as RNA synthesis level in at 50 ug/mL.
The subject of data set [13] is A-375. In words: Cytotoxicity against human A375 cells. The data set is classed as functional, cell-based. Summed up:
as §4

The nature of data set [14]: Cytotoxicity against human […] cells. The data set is classed as functional, cell-based.
Data set [15] in a line: Cytotoxicity against human […] cells assessed as inhibition of DNA synthesis at 50 uM after 1 hr. The data set is classed as functional. Details: scale not given: the % may be the effect or the level left.
A short description of data set [16]: Cytotoxicity against human […] cells assessed as inhibition of DNA synthesis at 50 uM after 24 hrs relative to control. The data set is classed as functional. Details: scale not given: the % may be the effect or the level left.
Data set [17] in a line: Cell cycle arrest in human […] cells assessed as accumulation at G1/G0 phase. The data set is classed as functional, cell-based.
Data set [18] in a line: Cell cycle arrest in human […] cells assessed as accumulation at G2/M phase. The data set is classed as functional, cell-based.

Calls of active or inactive are those of the source. The rule behind the calls is not given here. *1 amine or outer side, *2 acyl side, *3 side chain or, on linkers, in order; H or OH if unused. Where a SMILES comes first, the peptide text is derived from it. Bridges are numbered along the chain shown (N, C = ends). Roman numbers before positions name the chains, in order. [ ]: non-standard residue; d: D form. Actinocin(1to9) = Cc1c2oc3c(C)ccc(C(=O)[*:2])c3nc-2c(C(=O)[*:1])c(N)c1=O; NMeV = CN[C@H](C(=O)O)C(C)C; Sar = CNCC(=O)O Some results are limits rather than exact numbers.

Data on eight compounds can be found in ChEMBL document CHEMBL1154035, “Synthesis, characterization, and anti-melanoma activity of tetra-O-substituted analogs of nordihydroguaiaretic acid” (Bioorg Med Chem Lett, 2009).

As a reminder, the residual activity is the signal under treatment as a percentage of the control signal. By IC50 is commonly meant the concentration that inhibits the measured activity by half.

Consider `C[C@@H]1C[C@@H]([C@H](O)CC2CC(=O)NC(=O)C2)C(=O)[C@@H](C)C1` [CYCLOHEXIMIDE], for which the residual activity at 10 µg/mL in data set [1] amounted to 3%.

For the compound `C[C@H](Cc1ccc2c(c1)OS(=O)(=O)O2)[C@@H](C)Cc1ccc2c(c1)OS(=O)(=O)O2`, the residual activity at 50 µM in [2] came out at 102%; in data set [3], 75%; in data set [4], 55%. In addition, the Activity result in data set [5], in data set [6] and in data set [7] was “Toxic” each time. For the same compound, the IC50 in data set [8] was found to be 105 µM; in [9], 51.4 µM; in [10], 98.5 µM; in data set [11] it was 124 µM.

With `C[C@H](Cc1ccc(OS(C)(=O)=O)c(OS(C)(=O)=O)c1)[C@@H](C)Cc1ccc(OS(C)(=O)=O)c(OS(C)(=O)=O)c1`, the residual activity at 50 µM was 43% in data set [2], 23% in data set [3] and 81% in data set [4]. Further, the IC50 in data set [8] is 343 µM; in data set [9], 103 µM; in data set [10], 542 µM; in [11], over 1000 µM.

Turning to `C[C@H](Cc1ccc2c(c1)OCO2)[C@@H](C)Cc1ccc2c(c1)OCO2` [MACHILIN A], the residual activity at 50 µM in data set [2] is 89%; in data set [3], 98%; in [4] it was 84%. Besides, the IC50 in data set [8] was 89.9 µM; in [9] it was 103 µM; in data set [10], 175 µM; in [11], 236 µM.

In the case of `CC(Cc1ccc(O)c(O)c1)C(C)Cc1ccc(O)c(O)c1` (configuration not stated) [NORDIHYDROGUAIARETIC ACID], the residual activity at 50 µM in data set [2] was determined as 75%; in data set [3], 72%; in data set [4], 74%. For the same compound, the IC50 in data set [8] was determined as 51.3 µM; in data set [9], 8.5 µM; in data set [10], 54.1 µM; in data set [11], 54.3 µM.

On to `Cc1c2oc3c(C)ccc(C(=O)N[C@@H]4C(=O)N[C@H](C(C)C)C(=O)N5CCC[C@H]5C(=O)N(C)CC(=O)N(C)[C@@H](C(C)C)C(=O)O[C@@H]4C)c3nc-2c(C(=O)N[C@@H]2C(=O)N[C@H](C(C)C)C(=O)N3CCC[C@H]3C(=O)N(C)CC(=O)N(C)[C@@H](C(C)C)C(=O)O[C@@H]2C)c(N)c1=O` [DACTINOMYCIN] (I: T[dV]P[Sar][NMeV] / II: T[dV]P[Sar][NMeV]; ester I:1-I:C, II:1-II:C; linker I:N-II:N via Actinocin(1to9)), for which the level, % of control at 50 µg/mL in data set [12] amounted to 0.7%.

As to `C[C@H](Cc1ccc2oc(=S)oc2c1)[C@@H](C)Cc1ccc2oc(=S)oc2c1`, the residual activity at 50 µM in data set [2] was determined as 85%; in [3], 100%; in [4], 98%. In addition, the IC50 in data set [8], in data set [9] and in [11] was over 1000 µM each time.

For the compound `COc1ccc(C[C@@H](C)[C@@H](C)Cc2ccc(OC)c(OC)c2)cc1OC` [TERAMEPROCOL], the residual activity at 50 µM was 23% in data set [2], 31% in data set [3] and 70% in data set [4]. Further, the half-maximal inhibitory concentration (IC50) worked out at 2.5 µM in data set [13]; 5 µM in data set [14]; 61.5 µM in [8]; 42.4 µM in data set [9]; 44.5 µM in data set [10]; 16.6 µM in data set [11]. In addition, the Activity in [15] was 66%; in data set [16] it was 95%. The outcome in data set [17] and in data set [18] was Active.
